How the values were obtained:
LRP1 = test: Aβ-induced soluble LRP1 in HBMEC media upon MMP9 inhibition; type: cell-based, human; settings: Aβ(1-42) 2μM plus inhibitor 1μM, 48 hours at 37°C, ELISA, n = 3
LDLR = test: Aβ-induced soluble LDLR in HBMEC media upon MMP9 inhibition; type: cell-based, human; settings: Aβ(1-42) 2μM plus inhibitor 1μM, 48 hours at 37°C, ELISA, n = 3
[1] = system: in vitro model of the BBB (HBMEC monolayer); test: Paracellular marker; type: cell-based, human; settings: each SB-3CT concentration (0.1, 0.5, 1, 5, 10μM), data not shown
Procedure, shortened: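 HBMEC were seeded at 100,000 cells/cm² on fibronectin-coated (4 µg/cm²) 0.4 µm-pore inserts (0.3 cm²) to form a polarized monolayer. Inserts holding test compound were exposed to wells with 10 kD lucifer yellow dextran at 37 °C. Basolateral was sampled at time 0 and apical at 0, 30 and 60 min (basolateral-to-apical). Apparent permeability = 1/AC0 × dQ/dt, compared with control.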

apoE-TR mice = test: Mouse Aβ BBB clearance model: human Aβ; type: in vivo; settings: SB-3CT 25 mg/kg i.p., plasma human Aβ(1-42) ELISA, n = 4
HBMEC = test: LDH cytotoxicity assay in HBMEC extracellular media; type: cell-based, human; settings: 48 hours at 37°C, data not shown

Compound | decrease of soluble LRP1 levels compared to Aβ alone (LRP1) | reduction of soluble LDLR levels compared to Aβ alone (LDLR) | BBB monolayer integrity: movement of 10kDa lucifer yellow dextran vs control [1] | extent of Aβ BBB elimination in SB-3CT-treated apoE4-TR mice versus apoE3-TR animals (apoE-TR mice) | LDH release (HBMEC; 20μM Aβ) | cellular toxicity (LDH cytotoxicity assay) (HBMEC; Aβ concentrations 0 to 2μM)
O=S(=O)(CC1CS1)c1ccc(Oc2ccccc2)cc1 (stereo not shown) [SB-3CT] | approximately 40% | approximately 40% | no difference | the same as that observed in the apoE3-TR animals | – | –
CNC(=O)[C@@H](NC(=O)[C@H](CC(C)C)[C@H](O)C(=O)NO)C(C)(C)C [marimastat] | – | approximately 40% | – | – | – | –
Aβ(1-42): unlabeled human beta-amyloid (1-42) peptide, purchased from Invitrogen, used in monomeric form | – | – | – | – | significant increase in LDH release | no cellular toxicity was observed

From article PMC6842100 (Molecular neurobiology, 2019)
